In brackets after ≈: the same amount, converted by molar mass. Like-named read-outs stand apart in the source and are kept apart here.
How the values were obtained:
HIV-1 (NL4.3 virus) [1] = conditions: 21 days bi-daily dosing at 100 mg/kg; ref Stoddart et al. [29]; cited from earlier work
[2] = tested on: HCV Gt1b replicon in Huh 5-2 cells; experiment: HCV antiviral assay Huh 5-2; format: cell-based; conditions: Hepatitis C virus, Huh-5-2, 96 h, read-out: HCV Huh5.2 Gt1b replicon EC50
How it was run: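 Huh 5-2 cells seeded at 6.5 × 10³/well in DMEM with 250 μg/ml G418 and held 24 hr at 37°C, 5% CO2. Medium then replaced by 3-fold serial dilutions of test compound in complete DMEM without G418. After 4 days at 37°C, luciferase activity read and expressed as percent of untreated controls.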

Cytostatic assay = format: cell-based; conditions: human, Huh 5-2 cells
[3] = Solubility analysis in PBS pH 7.4; format: physicochemical; conditions: pH 7.4, aqueous buffer, kinetic from dmso stock
[4] = Plasma protein binding analysis; format: in vitro ADME; conditions: human
[5] = tested on: HCV Huh7 Gt1a replicon (H77); experiment: HCV replicon antiviral assay, genotype 1a; format: cell-based; conditions: Hepatitis C virus, Huh-7, 72 h, read-out: HCV Huh7 Gt1a replicon EC50
How it was run: (§1)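 Subgenomic replicon cells were maintained at 37°C, 5% CO2 in DMEM with 10% FBS and 250 μg/ml G418. They were seeded at 5 × 10³ cells/well without G418. Next day, serial dilutions of compound in DMEM plus 5% FBS were added for 72 hr at 37°C. HCV RNA was measured by one-step TaqMan real-time RT-PCR, with ribosomal RNA as the cell-number/cytotoxicity control. EC50 was derived from both measurements.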

HCV Huh7 Gt1b replicon = experiment: HCV replicon antiviral assay, genotype 1b; format: cell-based; conditions: Hepatitis C virus, Huh-7, 72 h, read-out: HCV Huh7 Gt1b replicon EC50
How it was run: as §1

[6] = tested on: HCV Huh7 Gt2a replicon (JFH-1); experiment: HCV replicon antiviral assay, genotype 2a; format: cell-based; conditions: Hepatitis C virus, Huh-7, 72 h, read-out: HCV Huh7 Gt2a replicon EC50
How it was run: as §1

HIV-1 in CD4+ HeLa cells = experiment: CD4+ HeLa HIV-1 inhibitory FACS assay; format: cell-based; conditions: Human immunodeficiency virus 1, HeLa, 48 h, read-out: HIV-1 HeLa cells IC50
[7] = tested on: HepG2 cells stably replicating HBV; experiment: HBV antiviral assay in cells stably replicating HBV; format: cell-based; conditions: Hepatitis B virus, 72 h
How it was run: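 HepG2 cells stably replicating HBV were treated with test compound at 0.1, 1 or 10 μM, with DMSO as control, for 3 days. Supernatant was then removed and cells were retreated. After a further 72 hr, HBsAg and HBeAg were measured by ELISA and HBV DNA was quantified, all in cell extracts and in triplicate.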

[8] = tested on: Huh7 cells transfected with HBV DNA; experiment: HBV antiviral assay in cells transfected with HBV DNA; format: cell-based; conditions: test/control value, day 3, 2 µM
How it was run: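 Huh7 cells were transfected with HBV DNA (8 μg) in the presence of 2 μM test compound or DMSO. On day 3, de novo HBsAg in cell extracts or supernatants was quantified by ELISA in triplicate. A test/control value was calculated from these readings.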

HIV-1 (NL4.3 virus) [9] = experiment: SCID-hu Thy/Liv mouse model of HIV-1 infection; format: in vivo, SCID-hu Thy/Liv mice; conditions: oral bi-daily 14 days, 50 or 100 mg/kg/day
How it was run: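 Human fetal thymus and liver were coimplanted under the kidney capsule of male C.B-17 SCID mice aged 6–8 weeks. Implants were inoculated with NL4-3 by direct injection 18 weeks later; controls received medium. Groups of six received 50 or 100 mg/kg/day by twice-daily oral gavage from day −1 until implant collection 2 weeks post-inoculation. Implant cells were assayed for p24 (ELISA), viral RNA (bDNA) and CD3/CD4/CD8 thymocytes (flow cytometry). Results are means with SD.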

HIV-1 viral load = conditions: 14 days dosing, HIV/HCV co-infected patients; cited from earlier work
[10] = biological target: HCV NS5A-cyclophilin A complex (Homo sapiens, UniProt P62937); experiment: biochemical
HCV NS5A-cyclophilin A complex, sequence (P62937 whole entry, one chain of several): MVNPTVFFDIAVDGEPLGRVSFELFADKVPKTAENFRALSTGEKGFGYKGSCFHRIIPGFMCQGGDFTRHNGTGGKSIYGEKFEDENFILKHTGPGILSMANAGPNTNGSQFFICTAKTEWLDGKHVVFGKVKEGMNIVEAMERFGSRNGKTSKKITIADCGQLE

In the case of `COC(=O)N[C@H](C(=O)N[C@@H](Cc1ccccc1)[C@@H](O)CN(Cc1ccc(-c2ccccn2)cc1)NC(=O)[C@@H](NC(=O)OC)C(C)(C)C)C(C)(C)C` [atazanavir], the “viral RNA reductions” value (HIV-1 (NL4.3 virus) [1]) is listed as 1–4 log10.

For `O=C1Nc2ccc(Cl)cc2[C@@](C#CC2CC2)(C(F)(F)F)O1` [efavirenz], the “viral RNA reductions” value (HIV-1 (NL4.3 virus) [1]) is given as 1–4 log10.

Molecule `C/C=C/C[C@@H](C)[C@@H](O)[C@H]1C(=O)N[C@@H](CC)C(=O)N(C)[C@H](C)C(=O)N(CC)[C@@H](C(C)C)C(=O)N[C@@H](C(C)C)C(=O)N(C)[C@@H](CC(C)C)C(=O)N[C@@H](C)C(=O)N[C@H](C)C(=O)N(C)[C@@H](CC(C)C)C(=O)N(C)[C@@H](CC(C)C)C(=O)N(C)[C@@H](C(C)C)C(=O)N1C` [Alisporivir] has an EC50 [2] of 96 ± 23 nM, a CC50 at 3 days (Cytostatic assay) of 11200 nM and a solubility at 4 h [3] of 15 µM (≈ 18.2 µg/mL). The fraction unbound at 5 h, 1 µM [4] was < 0.04, the EC50 [5] was 98 ± 11 nM and the EC50 (HCV Huh7 Gt1b replicon) was 76 ± 5 nM. The EC50 [6] was 102 ± 8 nM, the IC50 (HIV-1 in CD4+ HeLa cells) was 1500 ± 240 nM and the IC50 ([7]; read-out: HBV Huh7 stable HBV DNA IC50) was > 10000 nM. The IC50 ([7]; read-out: HBV Huh7 stable HBeAg IC50) was > 10000 nM, the IC50 ([7]; read-out: HBV Huh7 stable HBsAg IC50) was > 10000 nM and the “HBV HepG2 transfected HBsAg T/C d3 at 2uM” value [8] was 18%. The “overt signs of toxicity” value (HIV-1 (NL4.3 virus) [9]) was “No overt signs of toxicity”, the “mean drop in viral load” value (HIV-1 viral load) was ~ 1 log and the IC50 [10] was 240 ± 20 nM.

In the case of `Nc1nc(=O)n([C@@H]2CS[C@H](CO)O2)cc1F` [emtricitabine], the “viral RNA reductions” value (HIV-1 (NL4.3 virus) [1]) is listed as 1–4 log10.

In the case of `Cc1ccnc2c1NC(=O)c1cccnc1N2C1CC1` [nevirapine], the “viral RNA reductions” value (HIV-1 (NL4.3 virus) [1]) is listed as 1–4 log10.

— article PMC4336584 (Chemistry & biology, 2015)
